# CHO parental Ca: counter-screen for OX1R antagonists: effect in parental CHO cells. inhibition, % at 5.6 µM. parental CHO-K1, ATP-induced calcium, Fluo-8 fluorescence. AID 463079. hit rate 0.63% among 330,000;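 active = inhibition above that plate's mean sample inhibition plus 3 SD, cut at about 26% in these data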;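 note: 0% = ATP-challenged DMSO wells and 100% = DMSO wells without ATP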
#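 Test system: untransfected parental CHO cell line. Compound: one dose, 5.6 µM nominal. Detection: intracellular calcium via Fluo-8 no-wash fluorescent dye. Measure: % inhibition. Benchmarks: ATP-challenged DMSO wells low, unchallenged DMSO wells high.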
# OX1R antag-1: blocks the human orexin 1 receptor; O43613; CHO/OX1R cells, Fluo-8 calcium fluorescence, orexin A; inhibition, % at 5 µM; hit rate 0.43% among 330,000; AID 434989;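 active = inhibition above its plate's threshold, mean inhibition of all tested compounds on the plate plus 3 SD, cut at about 37% in these data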;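 note: 0% = orexin A challenge wells and 100% = SB-334867-A antagonist wells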
# Target sequence (O43613 whole entry, looked up): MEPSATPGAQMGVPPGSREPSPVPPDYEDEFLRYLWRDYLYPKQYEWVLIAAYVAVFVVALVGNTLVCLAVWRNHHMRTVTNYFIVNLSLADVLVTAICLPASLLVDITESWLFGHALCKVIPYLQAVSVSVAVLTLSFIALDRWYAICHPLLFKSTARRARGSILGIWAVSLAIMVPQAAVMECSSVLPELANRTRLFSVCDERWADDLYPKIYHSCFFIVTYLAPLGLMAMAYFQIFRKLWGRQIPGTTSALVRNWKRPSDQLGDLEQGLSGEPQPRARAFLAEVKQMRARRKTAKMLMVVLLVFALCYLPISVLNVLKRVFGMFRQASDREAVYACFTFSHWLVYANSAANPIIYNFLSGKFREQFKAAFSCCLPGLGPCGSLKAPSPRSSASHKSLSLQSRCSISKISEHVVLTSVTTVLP
# OX1R antag-2: antagonists of human orexin 1 receptor (OX1R); OX1R-expressing cells, FRET antagonist read-out; hit rate 1.8% among 330,000; O43613; inhibition, % at 6.6 µM; in the data active = inhibition mostly above about 38%, no sharp cut-off; inactive = mostly below about 40%;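 note: 0% = agonist challenge alone and 100% = reference antagonist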
# CHO-K1 Ca antag: M1 antagonist counterscreen hit in parental CHO-K1 cells | hit rate 0.6% among 360,000 | inhibition, % at 3 µM | ATP-induced calcium, Fluo-8 fluorescence | AID 602250;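 active = inhibition above a per-plate cutoff, the plate's mean sample inhibition plus 3 SD, cut at about 24% in these data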;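 note: 0% = DMSO plus EC80 ATP and 100% = DMSO alone without ATP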
# M1 PAM parental: nonselective activator or artifact in parental CHO-K1 calcium assay; ATP EC20, Fluo-8 calcium fluorescence; 0% at ATP EC20, 100% at ATP max; activation, % at 3 µM; hit rate 0.02% among 360,000; AID 602247;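 active = activation above the run cutoff, the mean activation of all test compounds plus 3 SD, cut at about 40% in these data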;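 note: peak over basal fluorescence ratio in a 140 s read after ATP addition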
# M1 ag parental: nonselective activator or artifact in parental CHO-K1 cells; Fluo-8 calcium fluorescence; scaled to maximal ATP response, vehicle zero; activation, % at 3 µM; hit rate 0.48% among 360,000; AID 602248; in the data active = activation above about 15%;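 note: untransfected CHO-K1 host cells lacking M1 receptor as counterscreen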
# * = called active by the depositor; nt = no result shown. The list is not random: actives were taken first. Their share in the collection is about 2.9%.
SMILES,CHO parental Ca,OX1R antag-1,OX1R antag-2,CHO-K1 Ca antag,M1 PAM parental,M1 ag parental
CCN(CC(=O)Nc1c(F)cccc1F)C(=O)CNC(=O)c1ccc(Br)o1,-9,-22,60*,0,8,1
O=C1CN(S(=O)(=O)c2ccc(F)cc2)c2ccccc2N1,-2,1,29,28*,-9,0
COCCCNC(=O)c1sc2ncn(CC(=O)Nc3ccc(C)c(Cl)c3)c(=O)c2c1C,-18,-24,15,-19,40*,5
O=C(CN1CCCCCC1)N1c2ccccc2Sc2ccccc21,-1,-7,21,-4,14,16*
Cc1cc(/C=N/Nc2nc(N)ncc2[N+](=O)[O-])c(C)n1-c1ccccc1F,-34,-37,44*,nt,nt,nt
O=C(CSc1n[nH]c(=O)n1C1CC1)c1ccc(F)cc1,-3,-7,8,5,2,1
Cc1nc(SCc2nc3cc(Cl)c(F)cc3[nH]2)c2oc3ccccc3c2n1,1,33,53*,-10,10,0
COc1ccccc1NC(=O)c1[nH]c(C)c(C(C)=O)c1C,-25,-35,15,-2,5,0
O=C(NC1CCCC1)c1ccc2c(c1)S(=O)(=O)c1ccccc1C2=O,-16,-16,65*,-2,-4,3
CCN(CC(=O)Nc1c(F)cccc1F)C(=O)CN1C(=O)C2CCCCC2C1=O (stereo not drawn),-4,6,5,-12,12,1
COc1ccc(OCC(=O)Nn2c(-c3ccc(C)cc3)nc3ccccc3c2=O)cc1,-17,-13,19,-1,8,4
COc1ccc(CNC(=O)[C@@H]2CC=C[C@@H]3CCN(Cc4ccc(Cl)c(Cl)c4)C(=O)[C@@H]32)cc1,-31,-12,36,-6,0,0
N#Cc1ccccc1CSc1nc2ccc(NC(=O)c3ccccc3C(=O)O)cc2s1,-15,-19,17,31*,-12,3
CC1Sc2ccc(S(=O)(=O)N3CCC(C(=O)NCc4ccc(Cl)cc4)CC3)cc2NC1=O (stereo not drawn),2,-6,5,-5,-4,3
COc1cc(CNCCNC(=O)c2nonc2N)ccc1OCc1ccc(Cl)nc1,-18,-17,4,-8,24,20*
Cc1nnc2ccc(Oc3ccc(-c4ccccc4)cc3)nn12,8,0,30,40*,-8,10
COc1ccccc1C(=O)Nc1ccnn1C1CCN(Cc2ccn[nH]2)CC1,0,-5,19,-14,20,1
CC(=O)c1ccc(OCc2cn(CC(=O)c3ccc(O)cc3)nn2)c(C)c1,nt,nt,nt,7,-8,0
CC(=O)NCc1ccc(-c2csc(-c3cccs3)n2)cc1,-9,-14,63*,-18,-6,2
Cc1ccc(F)cc1NC(=O)CN1CCN(Cc2ccccc2)CC1,-10,-23,8,-1,0,7
CCCCNc1nc(NCc2ccccc2)nc2ccccc12,nt,nt,nt,54*,-17,49*
O=C(Nc1nnc(SCc2ccc(Cl)cc2)s1)C1CCCO1 (stereo not drawn),-17,-7,10,31*,-9,0
COc1ccccc1N1CCN(S(=O)(=O)CCNC(=O)C2CC2)CC1,-11,-21,18,0,-26,0
Nc1ncnc2c1ncn2[C@@H]1O[C@H](COP(=O)(O)OP(=O)(O)OP(=O)(O)O)[C@@H](O)[C@H]1O,-7,-4,17,-1,5,37*
S=C(NCc1ccc2c(c1)OCO2)Nc1ccc2nsnc2c1,32,53*,40,7,-2,4
SMILES,CHO parental Ca,OX1R antag-1,OX1R antag-2,CHO-K1 Ca antag,M1 PAM parental,M1 ag parental
CCc1nnc(NC(=O)CCC(=O)N2CCN(C3c4ccccc4-c4ccccc43)CC2)s1,-10,-11,17,-9,23,1
COc1ccc(-c2ccc3c(c2)C2CC3CCN2C(=O)C(C)(C)C)cc1 (stereo not drawn),nt,nt,nt,-8,6,0
CC(OC(=O)CNC(=O)c1ccc(Cl)cc1)C(=O)NC1CCCCC1C (stereo not drawn),-6,-16,25,25*,-22,0
Cc1ccc(C(=O)NC(C(=O)NC2CCCC2)c2ccccc2)cc1 (stereo not drawn),-3,-16,2,6,3,1
COc1ccc(NC(=O)N(C)C[C@H]2Oc3ncc(Br)cc3C(=O)N([C@H](C)CO)C[C@@H]2C)cc1,nt,nt,nt,-13,15,0
CCNC(=O)Cc1c(OC)ccc2cc(Br)ccc12,-9,-18,4,-5,8,0
O=C(NCCc1ccccc1)C(=O)NCC1OCCN1S(=O)(=O)c1ccc2c(c1)OCCO2 (stereo not drawn),-9,5,30,0,3,19*
Cc1ccc(C(=O)Nc2cccc(NC(=O)c3cccs3)c2)c(C)c1,-15,10,64*,-8,11,1
CN(C(=S)NC(=O)Cc1ccccc1)c1ccccc1,3,2,0,-6,17,0
CCCNC(=O)C[C@H]1C[C@H]2c3cc(NC(=O)Nc4ccc(F)cc4)ccc3O[C@H]2[C@@H](CO)O1,nt,nt,nt,-13,-15,0
O=C(NCc1ccccc1)/C(=C/c1ccc([N+](=O)[O-])cc1)NC(=O)c1ccco1,-10,-8,26,-15,9,2
CC1CN(C(=O)c2cccc(S(=O)(=O)N3CCN(c4ccc(F)cc4)CC3)c2)CC(C)O1 (stereo not drawn),-6,-30,6,-9,-3,9
O=C1CCCC(O)=C1N=Nc1cccc(C(=O)O)c1,8,-19,70*,6,-3,-1
COCCNC(=O)C(c1ccc(C)cc1)N(Cc1ccco1)C(=O)CCC(=O)Nc1ccccn1 (stereo not drawn),-3,3,56*,-13,0,1
CSc1ncccc1C(=O)Nc1cccc(S(=O)(=O)N2CCCC2)c1,-6,3,15,4,-9,1
Cc1ccc(C(=O)N/C(=C/C=C\c2ccccc2)C(=O)NCc2ccco2)cc1,-6,-22,26,1,7,1
O=C1N=C(N2CCOCC2)S/C1=C\c1cccs1,-3,-5,41,-12,4,0
COCCNC(=O)C1CCC(Cn2c(=S)[nH]c3ccccc3c2=O)CC1 (stereo not drawn),-6,0,15,30*,-2,0
COc1ccc(CNS(=O)(=O)CCNC(=O)c2ccc3c(c2)OCO3)cc1,-3,8,2,24*,-19,-1
COc1ccc(N(CC(=O)Nc2ccc3c(c2)OCCO3)S(=O)(=O)c2cccc(C)c2)cc1,nt,nt,nt,1,10,2
O=C(Nc1ccccc1)OCCOc1ccccc1,-10,-6,4,-5,6,0
Cc1ccc(S(=O)(=O)N2[C@@H](c3ccc(Cl)cc3)C(C(=O)O)=CC[C@H]2c2ccc(Cl)cc2)cc1,2,12,58*,-18,10,0
c1ccc(CCNc2c3c(nc4ncnn24)CCC3)cc1,-3,-6,13,-1,7,21*
